Source: the array DNA melting data of Ke et al. (doi:10.1101/2024.01.08.574731)

Legend:
[1] = folding enthalpy; higher = less favourable; fluorescence melt of hairpins on a sequencing array, two-state fit; settings: sodium 0.088 M
Summary of the method: (§1)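 Bootstrapped two-state fits yielded melting temperature and folding enthalpy for library hairpins. Cy3 fluorescence, with annealed Cy3 and quencher oligos, was imaged on a sequenced MiSeq flow cell in 50 mM Na-HEPES pH 8.0, 25 mM NaCl in 2.5 °C steps up to 60 °C, and normalised to pre-quench Cy3 and to control constructs. Four replicates were combined by inverse variance, and fitted temperatures were raised by 9.35 °C to match UV melts.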

[2] = melting temperature; fluorescence melt of hairpins on a sequencing array, two-state fit, raised by 9.35 °C to match UV melts; settings: sodium 0.088 M
Summary of the method: as §1

AAAGGGAAACCTTT (((((....)))))
folding enthalpy [1]: -10 kcal/mol
Tm [2]: 32.2 °C

AACGAGAAATCGTT (((((....)))))
folding enthalpy [1]: -16.9 kcal/mol
Tm [2]: 38.5 °C

AAGATGAAAATCTT (((((....)))))
folding enthalpy [1]: -8.93 kcal/mol
Tm [2]: 28.4 °C

AATGGGAAACCATT (((((....)))))
folding enthalpy [1]: -14.1 kcal/mol
Tm [2]: 37.7 °C

ACAGGGAAACCTGT (((((....)))))
folding enthalpy [1]: -18.8 kcal/mol
Tm [2]: 48.3 °C

ACAGTGAAAACTGT (((((....)))))
folding enthalpy [1]: -19.2 kcal/mol
Tm [2]: 45.7 °C

ACATCGAAAGATGT (((((....)))))
folding enthalpy [1]: -19.6 kcal/mol
Tm [2]: 52.6 °C

ACCAAGAAATTGGT (((((....)))))
folding enthalpy [1]: -13.7 kcal/mol
Tm [2]: 37.5 °C

ACCATGAAAATGGT (((((....)))))
folding enthalpy [1]: -20.3 kcal/mol
Tm [2]: 46.6 °C

ACCGGGAAACCGGT (((((....)))))
folding enthalpy [1]: -16.6 kcal/mol
Tm [2]: 66.5 °C

ACCTTGAAAAAGGT (((((....)))))
folding enthalpy [1]: -13.4 kcal/mol
Tm [2]: 47.3 °C

ACGAGGAAACTCGT (((((....)))))
folding enthalpy [1]: -26 kcal/mol
Tm [2]: 50.3 °C

ACGCAGAAATGCGT (((((....)))))
folding enthalpy [1]: -21.7 kcal/mol
Tm [2]: 55.7 °C

ACTACGAAAGTAGT (((((....)))))
folding enthalpy [1]: -18.7 kcal/mol
Tm [2]: 50.9 °C

ACTCGGAAACGAGT (((((....)))))
folding enthalpy [1]: -20.8 kcal/mol
Tm [2]: 52.3 °C

ACTTTGAAAAAAGT (((((....)))))
folding enthalpy [1]: -8.08 kcal/mol
Tm [2]: 30.6 °C

AGAAACAGAAATGGTTCT ((((.((....)).))))
folding enthalpy [1]: -22.8 kcal/mol
Tm [2]: 33.1 °C

AGAAACCGAAAGGCTTCT ((((.((....)).))))
folding enthalpy [1]: -28.4 kcal/mol
Tm [2]: 40.9 °C

AGAAGGAAACTTCT (((((....)))))
folding enthalpy [1]: -13.6 kcal/mol
Tm [2]: 30.7 °C

AGCAGGAAACTGCT (((((....)))))
folding enthalpy [1]: -22.8 kcal/mol
Tm [2]: 52.7 °C

AGCCTGAAAAGGCT (((((....)))))
folding enthalpy [1]: -18.2 kcal/mol
Tm [2]: 66.1 °C

AGGAAGAAATTCCT (((((....)))))
folding enthalpy [1]: -11.9 kcal/mol
Tm [2]: 28.9 °C

ATAGGGAAACCTAT (((((....)))))
folding enthalpy [1]: -11.2 kcal/mol
Tm [2]: 32.4 °C

ATAGTGAAAACTAT (((((....)))))
folding enthalpy [1]: -12.8 kcal/mol
Tm [2]: 30.4 °C

ATATCGAAAGATAT (((((....)))))
folding enthalpy [1]: -15.8 kcal/mol
Tm [2]: 42.2 °C

ATATGGAAACATAT (((((....)))))
folding enthalpy [1]: -11.4 kcal/mol
Tm [2]: 27.6 °C

ATCCCGAAAGGGAT (((((....)))))
folding enthalpy [1]: -29.1 kcal/mol
Tm [2]: 60.9 °C

ATCTGGAAACAGAT (((((....)))))
folding enthalpy [1]: -18.3 kcal/mol
Tm [2]: 39.1 °C

ATCTTGAAAAAGAT (((((....)))))
folding enthalpy [1]: -9.95 kcal/mol
Tm [2]: 32.9 °C

ATGCGGAAACGCAT (((((....)))))
folding enthalpy [1]: -17.1 kcal/mol
Tm [2]: 57.7 °C

ATGTAGAAATACAT (((((....)))))
folding enthalpy [1]: -7.12 kcal/mol
Tm [2]: 28.2 °C

ATTCGGAAACGAAT (((((....)))))
folding enthalpy [1]: -18.4 kcal/mol
Tm [2]: 44.8 °C

ATTCTGAAAAGAAT (((((....)))))
folding enthalpy [1]: -12.6 kcal/mol
Tm [2]: 32.2 °C

ATTGCGAAAGCAAT (((((....)))))
folding enthalpy [1]: -17.5 kcal/mol
Tm [2]: 57.6 °C

ATTGTGAAAACAAT (((((....)))))
folding enthalpy [1]: -14.9 kcal/mol
Tm [2]: 39 °C

ATTTCGAAAGAAAT (((((....)))))
folding enthalpy [1]: -16 kcal/mol
Tm [2]: 42.1 °C

CAACAGAAATGTTG (((((....)))))
folding enthalpy [1]: -22.1 kcal/mol
Tm [2]: 40.8 °C

CAACCAGAAATGGTTG ((((((....))))))
folding enthalpy [1]: -29.4 kcal/mol
Tm [2]: 53.1 °C

CAACTGAAAAGTTG (((((....)))))
folding enthalpy [1]: -22.1 kcal/mol
Tm [2]: 46.2 °C

CAAGAGAAATCTTG (((((....)))))
folding enthalpy [1]: -10.5 kcal/mol
Tm [2]: 31.7 °C

CAATCAGAAATGGTTG (((.((....)).)))
folding enthalpy [1]: -13.9 kcal/mol
Tm [2]: 29.3 °C

CAATCGAAAGATTG (((((....)))))
folding enthalpy [1]: -22.6 kcal/mol
Tm [2]: 51.3 °C

CACAAGAAATTGTG (((((....)))))
folding enthalpy [1]: -21.7 kcal/mol
Tm [2]: 37.6 °C

CAGGTGAAAACCTG (((((....)))))
folding enthalpy [1]: -24.5 kcal/mol
Tm [2]: 53 °C

CATCCGAAAGGATG (((((....)))))
folding enthalpy [1]: -25.8 kcal/mol
Tm [2]: 63.1 °C

CATGAGAAATCATG (((((....)))))
folding enthalpy [1]: -13.9 kcal/mol
Tm [2]: 43.9 °C

CCCAAGAAATTGGG (((((....)))))
folding enthalpy [1]: -17.3 kcal/mol
Tm [2]: 45.3 °C

CCCGAGAAATCGGG (((((....)))))
folding enthalpy [1]: -19.6 kcal/mol
Tm [2]: 54.2 °C

CCGTTGAAAAACGG (((((....)))))
folding enthalpy [1]: -19.9 kcal/mol
Tm [2]: 54.3 °C

CCTAGGAAACTAGG (((((....)))))
folding enthalpy [1]: -25.4 kcal/mol
Tm [2]: 41.2 °C

CCTCAGAAATGAGG (((((....)))))
folding enthalpy [1]: -19.7 kcal/mol
Tm [2]: 45.2 °C

CCTTAGAAATAAGG (((((....)))))
folding enthalpy [1]: -10.5 kcal/mol
Tm [2]: 28.6 °C

CCTTCGAAAGAAGG (((((....)))))
folding enthalpy [1]: -20.7 kcal/mol
Tm [2]: 55.2 °C

CCTTTGAAAAAAGG (((((....)))))
folding enthalpy [1]: -12.2 kcal/mol
Tm [2]: 39.7 °C

CGAACGAAAGTTCG (((((....)))))
folding enthalpy [1]: -29.2 kcal/mol
Tm [2]: 68.7 °C

CGAACGGAAACGTCGTCG ((((((....)))..)))
folding enthalpy [1]: -18.3 kcal/mol
Tm [2]: 47.1 °C

CGAACGGAAACGTGGTCG ((((((....)))..)))
folding enthalpy [1]: -12.7 kcal/mol
Tm [2]: 32.7 °C

CGAACGGAAACGTTATCG ((((((....)))..)))
folding enthalpy [1]: -14.6 kcal/mol
Tm [2]: 28.8 °C

CGAAGCCGGAAACGGTCG (((..(((....))))))
folding enthalpy [1]: -12.6 kcal/mol
Tm [2]: 37.8 °C

CGAAGCGGAAACGCATCG (((.(((....))).)))
folding enthalpy [1]: -27.5 kcal/mol
Tm [2]: 51.5 °C

CGAAGCGGAAACGCCTCG (((.(((....))).)))
folding enthalpy [1]: -23.8 kcal/mol
Tm [2]: 47.3 °C

CGAATCGGAAACGAGTCG (((.(((....))).)))
folding enthalpy [1]: -40.2 kcal/mol
Tm [2]: 51.3 °C

CGAATGAAAATTCG (((((....)))))
folding enthalpy [1]: -22.5 kcal/mol
Tm [2]: 48.1 °C

CGACCCGGAAACGGTCG (((.(((....))))))
folding enthalpy [1]: -30.1 kcal/mol
Tm [2]: 52.5 °C

CGACCCGGAAACGGTTCG (((.(((....))).)))
folding enthalpy [1]: -39.8 kcal/mol
Tm [2]: 48.6 °C

CGACCGGAAACGGCCTCG ((((((....)))..)))
folding enthalpy [1]: -11.9 kcal/mol
Tm [2]: 30.2 °C

CGACCGGAAACGGGCTCG ((((((....)))..)))
folding enthalpy [1]: -12.1 kcal/mol
Tm [2]: 35.8 °C

CGACCGGAAACGGTTTCG ((((((....)))..)))
folding enthalpy [1]: -10.3 kcal/mol
Tm [2]: 33.5 °C

CGACGCCGGAAACGGTCG (((..(((....))))))
folding enthalpy [1]: -18.3 kcal/mol
Tm [2]: 44.3 °C

CGACGCGGAAACGCATCG (((.(((....))).)))
folding enthalpy [1]: -28 kcal/mol
Tm [2]: 49.1 °C

CGACGCGGAAACGCTCG (((.(((....))))))
folding enthalpy [1]: -21.8 kcal/mol
Tm [2]: 49.3 °C

CGACGTCGGAAACGATCG (((..(((....))))))
folding enthalpy [1]: -11.2 kcal/mol
Tm [2]: 37 °C

CGACTCGGAAACGACTCG (((.(((....))).)))
folding enthalpy [1]: -30.6 kcal/mol
Tm [2]: 34.2 °C

CGAGAGAAATCTCG (((((....)))))
folding enthalpy [1]: -23.9 kcal/mol
Tm [2]: 47.5 °C

CGAGCCGGAAACGGATCG (((.(((....))).)))
folding enthalpy [1]: -41.2 kcal/mol
Tm [2]: 61.7 °C

CGAGCGGAAACGCCATCG ((((((....)))..)))
folding enthalpy [1]: -12.5 kcal/mol
Tm [2]: 31.9 °C

CGAGCGGAAACGCGTCG ((((((....))).)))
folding enthalpy [1]: -13.2 kcal/mol
Tm [2]: 53.6 °C

CGAGCGGAAACGCTATCG ((((((....)))..)))
folding enthalpy [1]: -13.1 kcal/mol
Tm [2]: 35.1 °C

CGAGCGGAAACGCTGTCG ((((((....)))..)))
folding enthalpy [1]: -11.2 kcal/mol
Tm [2]: 43 °C

CGAGCTCGGAAACGATCG (((..(((....))))))
folding enthalpy [1]: -6.9 kcal/mol
Tm [2]: 27.9 °C

CGAGGCGGAAACGCGTCG (((.(((....))).)))
folding enthalpy [1]: -32.1 kcal/mol
Tm [2]: 62.5 °C

CGAGGGAAACCTCG (((((....)))))
folding enthalpy [1]: -25.4 kcal/mol
Tm [2]: 53.7 °C

CGAGTCGGAAACGAGTCG (((.(((....))).)))
folding enthalpy [1]: -35.9 kcal/mol
Tm [2]: 55.9 °C

CGAGTTCGGAAACGATCG (((..(((....))))))
folding enthalpy [1]: -10.2 kcal/mol
Tm [2]: 30.8 °C

CGATACGGAAACGTCTCG (((.(((....))).)))
folding enthalpy [1]: -33.7 kcal/mol
Tm [2]: 42 °C

CGATACGGAAACGTGTCG (((.(((....))).)))
folding enthalpy [1]: -51.4 kcal/mol
Tm [2]: 52.8 °C

CGATACGGAAACGTTTCG (((.(((....))).)))
folding enthalpy [1]: -34.6 kcal/mol
Tm [2]: 45.9 °C

CGATAGAAATATCG (((((....)))))
folding enthalpy [1]: -19.8 kcal/mol
Tm [2]: 39.1 °C

CGATAGCGGAAACGCTCG (((..(((....))))))
folding enthalpy [1]: -13.9 kcal/mol
Tm [2]: 41 °C

CGATATCGGAAACGATCG (((..(((....))))))
folding enthalpy [1]: -16.8 kcal/mol
Tm [2]: 35.3 °C

CGATCACGGAAACGTTCG (((..(((....))))))
folding enthalpy [1]: -17.2 kcal/mol
Tm [2]: 35.5 °C

CGATCGGAAACGATCTCG ((((((....)))..)))
folding enthalpy [1]: -12.1 kcal/mol
Tm [2]: 36.9 °C

CGATCTCGGAAACGATCG (((..(((....))))))
folding enthalpy [1]: -20.3 kcal/mol
Tm [2]: 36.7 °C

CGATTACGGAAACGTTCG (((..(((....))))))
folding enthalpy [1]: -21.5 kcal/mol
Tm [2]: 38.5 °C

CGCAACCGGAAACGGGCG (((..(((....))))))
folding enthalpy [1]: -20.8 kcal/mol
Tm [2]: 50.1 °C

CGCAACGGAAACGTAGCG (((.(((....))).)))
folding enthalpy [1]: -38 kcal/mol
Tm [2]: 53.4 °C
